In ChEMBL document CHEMBL2062515, “Synthesis and evaluation of novel radioligands for positron emission tomography imaging of metabotropic glutamate receptor subtype 1 (mGluR1) in rodent brain” (J Med Chem, 2012):
The source made the active and inactive calls. The calls are words filed in the database; no cut-off is given here.

Columns and labels:
[1] = Lipophilicity, log D of the compound in octanol-phosphate buffer at pH 7.4 by Shake flask method; format: physicochemical
How it was run: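 Radioligand shaken with n-octanol and 0.1 M sodium phosphate buffer pH 7.4 (3.0 g each), vortex 3 min room temperature, centrifuged 2330g 5 min; phases weighed and counted, octanol repartitioned until constant. LogD = log(cpm/g octanol / cpm/g buffer); triplicate.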

[2] = biological target: Metabotropic glutamate receptor 1 (Rattus norvegicus, UniProt P23385); assay: Displacement of 4-[18F]fluoro-N-[4-(6-(isopropylamino)pyrimidin-4-yl)-1,3-thiazol-2-yl]-N-methylbenzamide from mGluR1 in Sprague-Dawley rat brain homogenates after 1 hr; format: tissue-based
How it was run: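 Rat whole-brain homogenate (washed pellets in 50 mM Tris-HCl pH 7.4, 120 mM NaCl; diluted to 100 mg/mL in Tris-HCl with NaCl, KCl, MgCl₂, CaCl₂) incubated 1 h, room temperature with [¹⁸F]-ligand (3 nM in PBS) and competitor […] in 0.1% DMSO. Filtration on PEI-treated GF/C, gamma counting; Kd by Scatchard; IC50/Ki by nonlinear regression; duplicate, mean SE.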

[3] = biological target: Metabotropic glutamate receptor 5 (Rattus norvegicus, UniProt P31424); assay: Displacement of [11C]-ABP688 from mGluR5 in Sprague-Dawley rat brain homogenates after 1 hr by gamma counting; format: tissue-based
How it was run: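 mGluR5 competition in same rat brain homogenate, run as mGluR1 assay but with [¹¹C]ABP688-type radioligand: 1 h room temperature incubation, filtration through PEI-treated glass fiber filters, gamma counting, nonlinear regression for IC50.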

[4] = biological target: Metabotropic glutamate receptor 1 (Rattus norvegicus) (UniProt P23385); assay: Binding affinity to mGluR1 in Sprague-Dawley rat cerebellum at 0.4 MBq after 30 mins by autoradiography
[5] = biological target: Metabotropic glutamate receptor 1 (Rattus norvegicus) (UniProt P23385); assay: Binding affinity to mGluR1 in Sprague-Dawley rat thalamus at 0.4 MBq after 30 mins by autoradiography
How it was run: (§1)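 Sections were 20 μm rat brain slices, preincubated 20 min at room temperature in 50 mM Tris-HCl pH 7.4 containing 1.2 mM MgCl₂ and 2 mM CaCl₂. Incubation was 30 min at room temperature with an ¹⁸F radioligand at 0.4 MBq (5 pM or 4 pM), with or without JNJ-16259685 (1 μM). Sections were washed 3 × 5 min in cold buffer, rinsed in cold distilled water and air-dried cold.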

[6] = biological target: Metabotropic glutamate receptor 1 (Rattus norvegicus) (UniProt P23385); assay: Binding affinity to mGluR1 in Sprague-Dawley rat striatum at 0.4 MBq after 30 mins by autoradiography; how it was run: as §1
[7] = biological target: Metabotropic glutamate receptor 1 (Rattus norvegicus) (UniProt P23385); assay: Binding affinity to mGluR1 in Sprague-Dawley rat brain stem at 0.4 MBq after 30 mins by autoradiography; format: tissue-based
[8] = biological target: Metabotropic glutamate receptor 1 (Rattus norvegicus) (UniProt P23385); assay: Binding affinity to mGluR1 in Sprague-Dawley rat cerebellum at 0.4 MBq after 30 mins by autoradiography in presence of JNJ16259685
[9] = biological target: Metabotropic glutamate receptor 1 (Rattus norvegicus) (UniProt P23385); assay: Binding affinity to mGluR1 in Sprague-Dawley rat thalamus at 0.4 MBq after 30 mins by autoradiography in presence of JNJ16259685; conditions: 0.4 M, tested as the 18F-labelled form; how it was run: as §1
[10] = biological target: Metabotropic glutamate receptor 1 (Rattus norvegicus) (UniProt P23385); assay: Binding affinity to mGluR1 in Sprague-Dawley rat striatum at 0.4 MBq after 30 mins by autoradiography in presence of JNJ16259685; conditions: 0.4 M, tested as the 18F-labelled form; how it was run: as §1
[11] = biological target: Metabotropic glutamate receptor 1 (Rattus norvegicus) (UniProt P23385); assay: Binding affinity to mGluR1 in Sprague-Dawley rat brain stem at 0.4 MBq after 30 mins by autoradiography in presence of JNJ16259685; format: tissue-based; conditions: 0.4 M, tested as the 18F-labelled form; how it was run: as §1
[12] = biological target: Metabotropic glutamate receptor 1 (Rattus norvegicus) (UniProt P23385); assay: Binding affinity to mGluR1 in Sprague-Dawley rat cerebellum at 9.2 MBq after 30 mins by autoradiography; conditions: 9.2 M, tested as the 11C-labelled form
How it was run: (§2)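 Rat brain sections (20 μm) were preincubated 20 min at room temperature in 50 mM Tris-HCl pH 7.4 with 1.2 mM MgCl₂ and 2 mM CaCl₂. They were then incubated 30 min at room temperature in fresh buffer with the ¹¹C radioligand (9.2 MBq, 0.5 nM), with or without JNJ-16259685 (1 μM) to define specific binding. Sections were washed 3 × 5 min in cold buffer, dipped in cold water and dried with cold air.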

[13] = biological target: Metabotropic glutamate receptor 1 (Rattus norvegicus) (UniProt P23385); assay: Binding affinity to mGluR1 in Sprague-Dawley rat thalamus at 9.2 MBq after 30 mins by autoradiography; conditions: 9.2 M, tested as the 11C-labelled form; how it was run: as §2
[14] = biological target: Metabotropic glutamate receptor 1 (Rattus norvegicus) (UniProt P23385); assay: Binding affinity to mGluR1 in Sprague-Dawley rat striatum at 9.2 MBq after 30 mins by autoradiography; conditions: 9.2 M, tested as the 11C-labelled form; how it was run: as §2
[15] = biological target: Metabotropic glutamate receptor 1 (Rattus norvegicus) (UniProt P23385); assay: Binding affinity to mGluR1 in Sprague-Dawley rat brain stem at 9.2 MBq after 30 mins by autoradiography; format: tissue-based; conditions: 9.2 M, tested as the 11C-labelled form; how it was run: as §2
[16] = biological target: Metabotropic glutamate receptor 1 (Rattus norvegicus) (UniProt P23385); assay: Binding affinity to mGluR1 in Sprague-Dawley rat cerebellum at 9.2 MBq after 30 mins by autoradiography relative to control in presence of JNJ16259685; conditions: 9.2 M, tested as the 11C-labelled form; how it was run: as §2
[17] = biological target: Metabotropic glutamate receptor 1 (Rattus norvegicus) (UniProt P23385); assay: Binding affinity to mGluR1 in Sprague-Dawley rat thalamus at 9.2 MBq after 30 mins by autoradiography relative to control in presence of JNJ16259685; conditions: 9.2 M, tested as the 11C-labelled form; how it was run: as §2
[18] = biological target: Metabotropic glutamate receptor 1 (Rattus norvegicus) (UniProt P23385); assay: Binding affinity to mGluR1 in Sprague-Dawley rat striatum at 9.2 MBq after 30 mins by autoradiography relative to control in presence of JNJ16259685; conditions: 9.2 M, tested as the 11C-labelled form; how it was run: as §2
[19] = biological target: Metabotropic glutamate receptor 1 (Rattus norvegicus) (UniProt P23385); assay: Binding affinity to mGluR1 in Sprague-Dawley rat brain stem at 9.2 MBq after 30 mins by autoradiography relative to control in presence of JNJ16259685; format: tissue-based; conditions: 9.2 M, tested as the 11C-labelled form; how it was run: as §2
[20] = biological target: Metabotropic glutamate receptor 1 (Rattus norvegicus) (UniProt P23385); assay: Binding affinity to mGluR1 in Sprague-Dawley rat brain at 9.2 MBq after 30 mins by autoradiography relative to control in presence of JNJ16259685; format: tissue-based; conditions: 9.2 M, tested as the 11C-labelled form; how it was run: as §2
[21] = biological target: Metabotropic glutamate receptor 1 (Rattus norvegicus) (UniProt P23385); assay: Binding affinity to mGluR1 in Sprague-Dawley rat thalamus after 30 mins by autoradiography in presence of JNJ16259685; conditions: tested as the 11C-labelled form
[22] = biological target: Metabotropic glutamate receptor 1 (Rattus norvegicus) (UniProt P23385); assay: Binding affinity to mGluR1 in Sprague-Dawley rat striatum after 30 mins by autoradiography in presence of JNJ16259685; conditions: tested as the 11C-labelled form
[23] = biological target: Metabotropic glutamate receptor 1 (Rattus norvegicus) (UniProt P23385); assay: Binding affinity to mGluR1 in Sprague-Dawley rat brain stem after 30 mins by autoradiography in presence of JNJ16259685; conditions: tested as the 11C-labelled form
[24] = 0.4 M, tested as the 18F-labelled form
[25] = 9.2 M, in the assay text read “9.2 MBq” for “0.4 MBq”, tested as the 11C-labelled form

Metabotropic glutamate receptor 5, sequence (P31424 whole entry): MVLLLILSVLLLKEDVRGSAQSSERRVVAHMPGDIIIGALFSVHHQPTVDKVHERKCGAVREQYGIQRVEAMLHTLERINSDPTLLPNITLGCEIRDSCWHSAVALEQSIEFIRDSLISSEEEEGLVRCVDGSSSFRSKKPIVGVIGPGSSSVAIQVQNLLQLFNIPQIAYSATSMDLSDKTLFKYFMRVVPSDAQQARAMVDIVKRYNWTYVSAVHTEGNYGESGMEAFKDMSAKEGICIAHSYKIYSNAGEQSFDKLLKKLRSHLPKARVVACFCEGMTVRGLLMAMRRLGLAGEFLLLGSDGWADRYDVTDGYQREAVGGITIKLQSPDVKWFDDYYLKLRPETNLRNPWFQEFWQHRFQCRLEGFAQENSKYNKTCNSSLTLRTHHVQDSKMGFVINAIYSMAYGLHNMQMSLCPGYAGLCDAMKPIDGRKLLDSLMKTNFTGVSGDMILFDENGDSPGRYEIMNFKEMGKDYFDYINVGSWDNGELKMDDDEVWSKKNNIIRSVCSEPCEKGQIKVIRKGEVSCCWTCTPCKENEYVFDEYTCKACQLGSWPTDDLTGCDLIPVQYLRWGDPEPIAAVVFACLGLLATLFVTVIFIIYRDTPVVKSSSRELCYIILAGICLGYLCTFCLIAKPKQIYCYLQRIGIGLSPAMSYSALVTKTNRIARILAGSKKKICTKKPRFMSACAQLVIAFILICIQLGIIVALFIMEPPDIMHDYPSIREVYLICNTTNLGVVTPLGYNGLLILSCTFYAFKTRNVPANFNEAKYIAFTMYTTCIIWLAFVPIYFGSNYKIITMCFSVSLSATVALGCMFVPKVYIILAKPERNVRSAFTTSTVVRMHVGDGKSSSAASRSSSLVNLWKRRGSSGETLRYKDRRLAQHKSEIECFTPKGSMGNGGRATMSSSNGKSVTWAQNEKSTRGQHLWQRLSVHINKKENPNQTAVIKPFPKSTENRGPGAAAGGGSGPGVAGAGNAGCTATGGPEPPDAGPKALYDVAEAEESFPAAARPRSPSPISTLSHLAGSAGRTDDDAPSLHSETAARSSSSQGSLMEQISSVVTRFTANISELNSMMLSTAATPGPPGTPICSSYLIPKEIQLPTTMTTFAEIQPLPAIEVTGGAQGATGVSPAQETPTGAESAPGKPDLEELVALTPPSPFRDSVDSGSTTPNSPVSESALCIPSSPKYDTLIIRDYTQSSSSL
Metabotropic glutamate receptor 1 (Rattus norvegicus), sequence (P23385 19-1199 limits assumed): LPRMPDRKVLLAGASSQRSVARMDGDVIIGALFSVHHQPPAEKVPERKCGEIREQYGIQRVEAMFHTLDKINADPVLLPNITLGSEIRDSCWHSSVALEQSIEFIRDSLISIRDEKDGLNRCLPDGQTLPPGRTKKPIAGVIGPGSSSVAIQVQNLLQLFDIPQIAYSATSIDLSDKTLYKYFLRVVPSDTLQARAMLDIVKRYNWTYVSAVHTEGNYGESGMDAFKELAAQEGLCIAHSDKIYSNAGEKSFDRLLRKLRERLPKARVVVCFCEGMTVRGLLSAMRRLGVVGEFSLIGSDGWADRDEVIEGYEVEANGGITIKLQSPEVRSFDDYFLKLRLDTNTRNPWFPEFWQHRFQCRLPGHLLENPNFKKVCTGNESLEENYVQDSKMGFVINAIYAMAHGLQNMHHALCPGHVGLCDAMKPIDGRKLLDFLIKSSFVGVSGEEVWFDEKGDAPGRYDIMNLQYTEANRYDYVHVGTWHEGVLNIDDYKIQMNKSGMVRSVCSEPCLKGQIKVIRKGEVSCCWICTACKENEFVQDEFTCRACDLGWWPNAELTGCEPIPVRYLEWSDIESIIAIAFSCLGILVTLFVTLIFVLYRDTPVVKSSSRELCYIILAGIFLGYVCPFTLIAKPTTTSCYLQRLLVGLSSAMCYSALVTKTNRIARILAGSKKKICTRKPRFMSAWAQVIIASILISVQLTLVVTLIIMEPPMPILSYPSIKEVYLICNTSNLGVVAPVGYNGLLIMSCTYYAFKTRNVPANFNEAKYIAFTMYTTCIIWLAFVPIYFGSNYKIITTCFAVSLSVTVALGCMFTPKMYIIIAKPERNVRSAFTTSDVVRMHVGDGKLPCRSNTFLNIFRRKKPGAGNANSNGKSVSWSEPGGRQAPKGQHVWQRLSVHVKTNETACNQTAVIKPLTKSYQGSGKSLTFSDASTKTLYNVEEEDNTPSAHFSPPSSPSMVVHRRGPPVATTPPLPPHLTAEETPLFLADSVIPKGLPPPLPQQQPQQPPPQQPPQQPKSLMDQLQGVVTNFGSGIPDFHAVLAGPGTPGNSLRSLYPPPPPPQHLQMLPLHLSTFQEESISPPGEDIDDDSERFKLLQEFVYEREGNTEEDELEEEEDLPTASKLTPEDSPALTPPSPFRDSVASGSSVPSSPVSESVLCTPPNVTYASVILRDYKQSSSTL
Metabotropic glutamate receptor 1, sequence (P23385 whole entry): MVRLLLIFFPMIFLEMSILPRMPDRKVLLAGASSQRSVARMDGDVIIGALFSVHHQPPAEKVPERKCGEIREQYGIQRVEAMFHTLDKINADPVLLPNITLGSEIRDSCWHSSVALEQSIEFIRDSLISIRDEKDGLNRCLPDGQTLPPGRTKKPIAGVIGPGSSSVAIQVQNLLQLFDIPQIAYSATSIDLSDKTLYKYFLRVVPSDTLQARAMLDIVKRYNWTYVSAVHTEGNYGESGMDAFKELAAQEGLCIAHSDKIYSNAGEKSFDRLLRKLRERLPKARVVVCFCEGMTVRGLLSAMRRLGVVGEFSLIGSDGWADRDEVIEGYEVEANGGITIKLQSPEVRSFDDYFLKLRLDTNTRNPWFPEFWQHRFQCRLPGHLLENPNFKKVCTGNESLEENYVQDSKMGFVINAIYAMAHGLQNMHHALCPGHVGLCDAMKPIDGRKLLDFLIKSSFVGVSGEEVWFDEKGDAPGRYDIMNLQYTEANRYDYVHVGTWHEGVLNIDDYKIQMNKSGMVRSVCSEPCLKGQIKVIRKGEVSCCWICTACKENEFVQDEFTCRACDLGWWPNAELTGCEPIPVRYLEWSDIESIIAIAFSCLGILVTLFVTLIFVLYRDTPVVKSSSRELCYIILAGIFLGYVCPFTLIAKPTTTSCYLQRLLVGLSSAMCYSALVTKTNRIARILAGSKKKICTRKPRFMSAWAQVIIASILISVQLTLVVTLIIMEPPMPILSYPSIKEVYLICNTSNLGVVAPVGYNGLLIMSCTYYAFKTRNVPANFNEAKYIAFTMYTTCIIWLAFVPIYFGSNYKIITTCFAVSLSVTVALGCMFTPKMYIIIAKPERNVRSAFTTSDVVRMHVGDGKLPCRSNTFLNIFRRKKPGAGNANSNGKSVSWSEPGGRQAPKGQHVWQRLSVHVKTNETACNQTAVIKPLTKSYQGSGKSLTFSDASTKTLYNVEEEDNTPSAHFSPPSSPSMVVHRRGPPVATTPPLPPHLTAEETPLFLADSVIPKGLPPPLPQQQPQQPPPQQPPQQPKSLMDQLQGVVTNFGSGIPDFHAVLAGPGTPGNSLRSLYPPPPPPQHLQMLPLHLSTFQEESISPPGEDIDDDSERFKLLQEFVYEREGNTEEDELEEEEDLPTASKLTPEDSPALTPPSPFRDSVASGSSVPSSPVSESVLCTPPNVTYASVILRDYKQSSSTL

Row | logD [1] | IC50 [2] [nM] | Ki [2] [nM] | IC50 [3] [nM] | Activity [4, 24] | Activity [5, 24] | Activity [6, 24] | Activity [7, 24] | Activity [8, 24] | Activity [9] | Activity [10] | Activity [11] | SMILES | further results
1 | 1.45 | 13.9 | 5.4 | > 10000 | – | – | – | – | – | – | – | – | CC(C)Nc1cc(-c2csc(N(C)C(=O)c3ccc(F)cc3)n2)ncn1 | –
2 | 2.59 | 395 | 153 | > 10000 | Active | Active | Active | Active | inactive | inactive | inactive | inactive | CC(C)Nc1cc(-c2csc(N(C)C(=O)c3ccc(OCCF)cc3)n2)ncn1 | –
3 | 2.57 | 32.7 | 12.6 | > 10000 | – | – | – | – | – | – | – | – | COc1ccc(C(=O)N(C)c2nc(-c3cc(NC(C)C)ncn3)cs2)cc1 | Activity [12]: Active; Activity [13]: Active; Activity [14]: Active; Activity [15]: Active; Activity [16]: 30%; Activity [17]: 30%; Activity [18]: 30%; Activity [19]: 30%; Activity [4, 25]: Active; Activity [5, 25]: Active; Activity [6, 25]: Active; Activity [7, 25]: Active; Activity [8, 25]: inactive; Activity [20]: > 70%; Activity [21]: inactive; Activity [22]: inactive; Activity [23]: inactive
4 | 2.8 | > 10000 | > 5000 | > 10000 | Active | Active | Active | Active | inactive | inactive | inactive | inactive | CC(C)Nc1cc(-c2csc(N(C)C(=O)c3ccc(OCCCF)cc3)n2)ncn1 | –
